CYP2C19 inhib: blocks human cytochrome P450 2C19; P33261; CYP2C19 Supersomes, luciferin-H EGE luminescence, 30 min; inhibition, % at 5 µM; actives 21% (n = 96,000);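 active = CYP2C19 inhibition above a set limit at 5 µM in the primary screen, cut at about 50% in these data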;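 also: plate controls were negative control wells for no effect and 2.5 mM tranylcypromine positive control for full effect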
CYP2C19 activ: cytochrome P450 2C19 (human) activation; P33261; recombinant CYP2C19, luciferin-H EGE luminescence; hits give high values; 0 = fully inhibited enzyme, 1 = untreated enzyme; activation factor at 5 µM; 96,000 tested, under 10 active; AID 1025;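 active = activation factor of at least 2 at 5 µM in the primary screen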;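 also: 0 = wells with 2.5 mM tranylcypromine and 1 = vehicle-only wells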
CYP2C9 activ: increases human cytochrome P450 2C9 activity | activation factor at 5 µM | recombinant CYP2C9, luciferin-H conversion, luminescence; hits give high values; factor 1 = untreated enzyme, 0 = blocked | P11712 | actives 1.4% (n = 96,000);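 active = activation factor of 2 or more for CYP2C9 at a 5 µM dose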;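 also: 0 = sulfaphenazole-blocked wells and 1 = vehicle-only wells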
Target sequence (P11712 whole entry, looked up): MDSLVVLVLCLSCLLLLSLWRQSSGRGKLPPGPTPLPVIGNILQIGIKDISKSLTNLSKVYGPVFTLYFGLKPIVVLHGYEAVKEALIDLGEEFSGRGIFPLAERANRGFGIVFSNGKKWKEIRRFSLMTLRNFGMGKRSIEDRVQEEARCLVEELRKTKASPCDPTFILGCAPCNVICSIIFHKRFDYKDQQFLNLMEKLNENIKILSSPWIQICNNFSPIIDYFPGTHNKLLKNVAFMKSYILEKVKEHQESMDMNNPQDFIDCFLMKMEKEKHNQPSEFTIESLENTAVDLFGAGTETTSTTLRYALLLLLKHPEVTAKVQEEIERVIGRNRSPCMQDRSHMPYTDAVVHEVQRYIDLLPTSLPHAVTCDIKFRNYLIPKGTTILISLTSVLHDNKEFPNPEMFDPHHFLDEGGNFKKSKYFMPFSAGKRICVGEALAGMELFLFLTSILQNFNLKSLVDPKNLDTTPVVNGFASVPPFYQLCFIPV
E coli WT exp: E. coli BW25113 growth inhibition, expanded screen; OD600 absorbance; growth inhibition, % at 100 µM; actives 0.15% (n = 98,000); AID 710;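 active = growth inhibition above about 50% at one test dose, limit read from the data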;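 also: growth measured after 20 h incubation at 37 °C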
Ecoli tolC: blocks growth of E. coli BW25113 tolC mutant. actives 2.2% (n = 65,000). growth inhibition, % at 10 µM (by protocol). OD615;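 active = growth inhibition at or above a cutoff equal to the mean over every tested compound plus 3 SD, cut at about 60% in these data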;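 also: growth measured after 20 h incubation at 37 °C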
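System: E. coli ΔtolC::kan strain BW25113; Buffer or medium: LB broth supplemented with 50 µg/mL kanamycin; Compound: 10 µM final, single dose; Incubation: bacterial growth with compound for 20 h at 37 °C; Signal: A615 absorbance measurement; Evaluation: growth inhibition in percent.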
CYP2C9 inhib: blocks human cytochrome P450 2C9. actives 20% (n = 96,000). CYP2C9 Supersomes, luciferin-H conversion, luminescence. P11712. AID 777. inhibition, % at 5 µM;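 active = blocking of liver enzyme CYP2C9 beyond about 50% at 5 µM, limit read from the data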
The depositor's hits bear a star; . = no result given. Sampled rows, rich in hits. Any-hit rate of the full collection: about 29%.

SMILES	CYP2C19 inhib	CYP2C19 activ	CYP2C9 activ	E coli WT exp	Ecoli tolC	CYP2C9 inhib
Cn1c(C(=O)NC2CCCCC2)cc2sccc21	55*	0.4	0.8	4	22	18
Cc1ccccc1NS(=O)(=O)c1ccc(OCC(=O)N2CCCC2)cc1	-18	1.2	1.2	-6	-9	-23
COc1ccc(N(CC(=O)NCc2ccco2)S(=O)(=O)c2c(C)nn(C)c2C)cc1	75*	0.3	0.8	2	-17	20
CCOC(=O)N1CCC(Nc2c(NCCCN(C)Cc3ccccc3)c(=O)c2=O)CC1	-2	1	1	6	-6	-2
CCCCC(c1nnnn1CS(=O)(=O)c1ccc(C)cc1)N1CCN(c2ccccc2)CC1 (stereo not given)	65*	0.4	0.3	-5	-7	69*
Cc1sc2ncnc(SCC(=O)c3cccs3)c2c1C	23	0.8	0.4	-1	13	60*
CCC(c1nnnn1CCOC)N1CCN(Cc2ccccc2)CC1 (stereo not given)	10	0.9	0.8	3	-30	18
COc1cccc(C2C3=C(CC(C)(C)CC3=O)OC(N)=C2[N+](=O)[O-])c1 (stereo not given)	48	0.5	0.9	1	.	15
O=C(c1ccccc1Cl)N1CCCC(c2nc3c(nnn3Cc3ccccc3)c(=O)[nH]2)C1 (stereo not given)	12	0.9	0.2	3	35	84*
O=C(c1cc2sccc2n1Cc1ccccc1)N1CCN(c2nc3ccccc3s2)CC1	25	0.8	0.5	-19	.	53*
CCOc1cc(/C=N/NC(=O)COc2ccc(Cl)cc2)ccc1OS(=O)(=O)c1ccccc1	82*	0.2	0.6	-12	.	37
CCC(CC)c1nnc(NC(=O)Oc2ccccc2)s1	5	0.9	0.4	12	.	56*
CCC(Oc1ccccc1)C(=O)Nc1nnc(C)s1 (stereo not given)	41	0.6	0.4	-4	-17	63*
COc1ccc(-n2c(SCC(=O)N3CCCC3)nc3c([nH]c4ccccc43)c2=O)cc1	.	.	.	.	-10	.
COC(=O)c1ccccc1NC(=O)c1cc(-c2cccs2)on1	-2	1	2*	0	-13	-103
O=C(Nc1nccs1)c1ccc(S(=O)(=O)NCc2cccs2)cc1	36	0.6	0.3	4	17	70*
COc1ccc(OCCn2c(C)c(/C=N/n3cnnc3)c3ccccc32)cc1	76*	0.2	0.3	-6	.	75*
CCCOCCOC(=O)c1[nH]c2c(c1C)C(=O)CC(c1cc(OC)ccc1OC)C2 (stereo not given)	.	.	.	-11	1	.
N#CCSc1nnc(N)s1	17	0.8	1.1	3	-33	-5
COc1cccc(C2=NO[C@@H]3C(=O)N(c4ccc5c(c4)OCCO5)C(=O)[C@H]23)c1OC	2	1	0.9	-1	-15	13
COc1ccc(/C=C(/NC(=O)c2ccccc2)C(=O)N/N=C/c2ccc3c(c2)OCO3)cc1OC	40	0.6	0.9	-7	.	7
COc1ccc(N(CC(=O)Nc2cccc(SC)c2)S(C)(=O)=O)cc1	94*	0.1	0.1	1	4	89*
CCn1c(SCC(=O)O)nnc1-c1ccccc1	7	0.9	1	0	-10	3
Cc1cc(C)c2c(-n3cccc3)c(NC(=O)OC(C)C)sc2n1	13	0.9	0.6	-5	.	37
Cc1c(N=CC=Nc2c(C)n(C)n(-c3ccccc3)c2=O)c(=O)n(-c2ccccc2)n1C	-1	1	1	.	-10	0
SMILES	CYP2C19 inhib	CYP2C19 activ	CYP2C9 activ	E coli WT exp	Ecoli tolC	CYP2C9 inhib
COC(=O)[C@H](CC(C)C)NC(=O)NC1CCCCC1C (stereo not given in full)	25	0.7	0.8	3	.	23
CCOC(=O)Cc1csc(NC(=O)CC(C)(C)C)n1	3	1	1	3	.	-1
Cc1cccc2cc(CN(Cc3cccs3)Cc3nnnn3Cc3ccccc3)c(=O)[nH]c12	65*	0.4	0.6	-8	34	42
Clc1ncc(CN2CCN(Cc3ccccc3)CC2)s1	74*	0.3	0.9	12	.	8
CCC(=O)Nc1cccc(C(=O)/C=C/c2ccccc2)c1	60*	0.4	2*	1	.	-101
NC(=O)CN1CCOCCOCCN(CC(N)=O)CCOCC1	-27	1.3	0.4	-8	.	55*
CCOC(=O)c1cnc2ccc(OC)cc2c1Nc1ccc2c(c1)OCCO2	46	0.5	0	-4	.	96*
CCOC(=O)N1CCC(N(CCOC)C(=O)Nc2ccc(Cl)c(Cl)c2)CC1	40	0.6	0.8	-6	50	15
Cc1cc(NC(=O)C2C3C(=O)N(Cc4ccc(Cl)cc4)C(C(=O)NC(C)(C)C)C34C=CC2(C)O4)no1 (stereo not given)	-19	1.2	1.2	-2	.	-18
CO/N=C/c1ccc(Sc2ccccc2N)c([N+](=O)[O-])c1	74*	0.3	0.3	-12	.	69*
COc1ccc2c(-c3ccccc3)cc(N3CCOCC3)nc2c1	-1	1	0.8	-14	100*	24
O=S(=O)(c1cccc2nsnc12)N1CCc2ccccc2C1	.	.	.	-7	14	.
COC(=O)c1ccccc1OCc1cccc(C)n1	18	0.8	0.6	10	12	36
CCC(=O)N1CCc2cc(S(=O)(=O)N3CCN(c4ccccn4)CC3)ccc21	19	0.8	0.7	-4	13	28
CCOC(=O)CSC1=Nc2ccccc2C2=NC(CC(=O)NCc3ccc4c(c3)OCO4)C(=O)N12 (stereo not given)	1	1	0.7	-8	7	33
COc1ccc(CCN2C(=O)C3C4C=CC(C4)C3C2=O)cc1OC (stereo not given)	57*	0.4	1.1	-1	1	-6
CC(C)(C)c1[nH]nc2c1C(c1ccoc1)C(C#N)=C(N)O2 (stereo not given)	39	0.6	0.9	17	.	11
CC(C)OC(=O)c1nnn(-c2nonc2N)c1CN1CCc2ccccc2C1	13	0.9	0.3	-5	-5	68*
COc1cccc(CNCCNC(=O)c2ccco2)c1OC	1	1	1	3	.	3
CN(c1cccc(NC(=O)CCSc2ccccc2)c1)S(C)(=O)=O	78*	0.2	0.3	2	8	68*
CCc1nc2sc3c(c2c(=O)n1NC(=O)CCl)CCCC3	20	0.8	0.2	1	.	76*
CC1=CC(C)(C)C(C(=O)O)C(C(=O)O)C1 (stereo not given)	-8	1.1	1	.	-10	1
CCC(=O)Nc1cccc(C(=O)c2ccccc2)c1	77*	0.2	1.1	4	8	-7
CCn1c(SCC(=O)Nc2ccc(S(=O)(=O)Nc3ccccn3)cc2)nnc1-c1ccncc1	60*	0.4	0	7	-14	95*

Source: PubChem BioAssay
